Source: ChEMBL document CHEMBL3808321, “LAT-1 activity of meta-substituted phenylalanine and tyrosine analogs” (Bioorg Med Chem Lett, 2016)

How the values were obtained:
[1] = biological target: T1, Large neutral amino acids transporter small subunit 1 (Homo sapiens, UniProt Q01650); assay: Inhibition of human LAT1 expressed in HEK cells assessed as reduction in uptake of [3H]-gabapentin at 200 uM after 3 mins by scintillation counting based cis-inhibition assay; format: cell-based; conditions: HEK293
Summary of the method: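 HEK cells stably transfected with human LAT-1 cDNA. Test agent at 200 μM competed with [3H]-gabapentin for cellular uptake. Results are % inhibition relative to background signal without inhibitor, with mean of at least three experiments.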

[2] = biological target: T1, Large neutral amino acids transporter small subunit 1; assay: Substrate activity at human LAT1 expressed in HEK cells assessed as efflux rate of [3H]-gabapentin at 200 uM after 5 to 180 secs by scintillation counting based trans-stimulation assay; format: cell-based; conditions: HEK293
Summary of the method: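 HEK-hLAT1 cells were preloaded with [3H]-gabapentin, then incubated with test agent at 200 μM. Efflux rate (fmol/min) was compared with efflux in the agent's absence and with L-leucine and L-arginine as positive and negative controls and L-phenylalanine and L-tyrosine as parent amino acids. Mean of at least three experiments.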

[3] = biological target: T1, Large neutral amino acids transporter small subunit 1; assay: Inhibition of human LAT1 expressed in HEK cells assessed as reduction in uptake of [3H]-gabapentin after 3 mins by scintillation counting based cis-inhibition assay; format: cell-based, HEK293

T1 sequence (Q01650 whole entry): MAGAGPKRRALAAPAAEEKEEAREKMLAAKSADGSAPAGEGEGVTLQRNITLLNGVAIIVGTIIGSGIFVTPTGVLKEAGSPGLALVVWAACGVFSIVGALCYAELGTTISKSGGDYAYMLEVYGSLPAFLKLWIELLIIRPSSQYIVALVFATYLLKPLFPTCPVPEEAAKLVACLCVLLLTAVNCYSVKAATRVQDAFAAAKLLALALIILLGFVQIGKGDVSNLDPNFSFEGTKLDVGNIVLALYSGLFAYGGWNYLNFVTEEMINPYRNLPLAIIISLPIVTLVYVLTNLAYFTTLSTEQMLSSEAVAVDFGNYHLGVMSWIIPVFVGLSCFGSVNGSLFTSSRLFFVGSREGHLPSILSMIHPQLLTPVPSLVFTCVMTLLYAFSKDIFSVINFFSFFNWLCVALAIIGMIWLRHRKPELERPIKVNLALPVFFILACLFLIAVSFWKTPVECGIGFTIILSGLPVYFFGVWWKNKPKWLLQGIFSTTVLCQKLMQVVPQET

SMILES	inhibition [1] [%]	Activity [2] [fmol/min]	IC50 [3] [µM]
CCc1cc(C[C@H](N)C(=O)O)ccc1O	68	2.4	–
N[C@@H](Cc1ccc(O)c(Cl)c1)C(=O)O	63	2.7	–
N[C@@H](Cc1ccc(O)c(Br)c1)C(=O)O	86	1.8	–
CC(C)(C)c1cccc(C[C@H](N)C(=O)O)c1	87	1.5	–
N[C@@H](Cc1cccc(Br)c1)C(=O)O	86	3	–
N[C@@H](Cc1ccc(O)c(-c2ccccc2)c1)C(=O)O	83	1.2	–
N[C@@H](Cc1ccc(O)c(Cc2ccccc2)c1)C(=O)O	96	1.3	9.1
COc1ccc(C[C@H](N)C(=O)O)cc1C	75	2.9	–
CC(C)c1cc(C[C@H](N)C(=O)O)ccc1O	80	2.8	–
CC(C)C[C@H](N)C(=O)O	78	3.5	–
CCc1cccc(C[C@H](N)C(=O)O)c1	77	3.1	–
Cc1ccc(C[C@H](N)C(=O)O)cc1	86	2.7	–
N[C@@H](Cc1ccc(O)c(I)c1)C(=O)O	77	2.4	–
N[C@@H](Cc1ccc(O)cc1)C(=O)O	68	2.1	–
CC(C)c1cccc(C[C@H](N)C(=O)O)c1	91	1.7	–
CC(C)(C)c1cc(C[C@H](N)C(=O)O)ccc1O	81	1.5	–
N[C@@H](Cc1ccccc1)C(=O)O	85	3.6	–
N[C@@H](Cc1cccc(Cl)c1)C(=O)O	84	2.6	–
N[C@@H](Cc1cccc(I)c1)C(=O)O	91	1.9	–
N[C@@H](Cc1cccc(Cc2ccccc2)c1)C(=O)O	98	0.8	7.3
N=C(N)NCCC[C@H](N)C(=O)O	49	0.8	–
N[C@@H](Cc1cccc(F)c1)C(=O)O	79	2.3	–
N[C@@H](Cc1ccc(O)c(F)c1)C(=O)O	63	3	–
Cc1cc(C[C@H](N)C(=O)O)ccc1O	56	3.3	–
N[C@@H](Cc1cccc(-c2ccccc2)c1)C(=O)O	98	0.8	6.6
